Test results: ChEMBL document CHEMBL5649168, “Discovery of a selective catalytic p300/CBP inhibitor that targets lineage-specific tumours” (Nature, 2017)
One block for each compound: values may come before it. The source made the active and inactive calls. The calls are words filed in the database; no cut-off is given here.

How the values were obtained:
[1] = molecular target: T1, Histone acetyltransferase p300 (Homo sapiens, UniProt Q09472); test: Inhibition of p300 HAT domain (unknown origin) using Biotin-C6-GRGKGGKGLGKGGAK as substrate pretreated with enzyme for 30 mins followed by incubation with substrate for 1 hr by radiometric scintillation proximity assay
T1 sequence (Q09472 whole entry, the tested form may be a part): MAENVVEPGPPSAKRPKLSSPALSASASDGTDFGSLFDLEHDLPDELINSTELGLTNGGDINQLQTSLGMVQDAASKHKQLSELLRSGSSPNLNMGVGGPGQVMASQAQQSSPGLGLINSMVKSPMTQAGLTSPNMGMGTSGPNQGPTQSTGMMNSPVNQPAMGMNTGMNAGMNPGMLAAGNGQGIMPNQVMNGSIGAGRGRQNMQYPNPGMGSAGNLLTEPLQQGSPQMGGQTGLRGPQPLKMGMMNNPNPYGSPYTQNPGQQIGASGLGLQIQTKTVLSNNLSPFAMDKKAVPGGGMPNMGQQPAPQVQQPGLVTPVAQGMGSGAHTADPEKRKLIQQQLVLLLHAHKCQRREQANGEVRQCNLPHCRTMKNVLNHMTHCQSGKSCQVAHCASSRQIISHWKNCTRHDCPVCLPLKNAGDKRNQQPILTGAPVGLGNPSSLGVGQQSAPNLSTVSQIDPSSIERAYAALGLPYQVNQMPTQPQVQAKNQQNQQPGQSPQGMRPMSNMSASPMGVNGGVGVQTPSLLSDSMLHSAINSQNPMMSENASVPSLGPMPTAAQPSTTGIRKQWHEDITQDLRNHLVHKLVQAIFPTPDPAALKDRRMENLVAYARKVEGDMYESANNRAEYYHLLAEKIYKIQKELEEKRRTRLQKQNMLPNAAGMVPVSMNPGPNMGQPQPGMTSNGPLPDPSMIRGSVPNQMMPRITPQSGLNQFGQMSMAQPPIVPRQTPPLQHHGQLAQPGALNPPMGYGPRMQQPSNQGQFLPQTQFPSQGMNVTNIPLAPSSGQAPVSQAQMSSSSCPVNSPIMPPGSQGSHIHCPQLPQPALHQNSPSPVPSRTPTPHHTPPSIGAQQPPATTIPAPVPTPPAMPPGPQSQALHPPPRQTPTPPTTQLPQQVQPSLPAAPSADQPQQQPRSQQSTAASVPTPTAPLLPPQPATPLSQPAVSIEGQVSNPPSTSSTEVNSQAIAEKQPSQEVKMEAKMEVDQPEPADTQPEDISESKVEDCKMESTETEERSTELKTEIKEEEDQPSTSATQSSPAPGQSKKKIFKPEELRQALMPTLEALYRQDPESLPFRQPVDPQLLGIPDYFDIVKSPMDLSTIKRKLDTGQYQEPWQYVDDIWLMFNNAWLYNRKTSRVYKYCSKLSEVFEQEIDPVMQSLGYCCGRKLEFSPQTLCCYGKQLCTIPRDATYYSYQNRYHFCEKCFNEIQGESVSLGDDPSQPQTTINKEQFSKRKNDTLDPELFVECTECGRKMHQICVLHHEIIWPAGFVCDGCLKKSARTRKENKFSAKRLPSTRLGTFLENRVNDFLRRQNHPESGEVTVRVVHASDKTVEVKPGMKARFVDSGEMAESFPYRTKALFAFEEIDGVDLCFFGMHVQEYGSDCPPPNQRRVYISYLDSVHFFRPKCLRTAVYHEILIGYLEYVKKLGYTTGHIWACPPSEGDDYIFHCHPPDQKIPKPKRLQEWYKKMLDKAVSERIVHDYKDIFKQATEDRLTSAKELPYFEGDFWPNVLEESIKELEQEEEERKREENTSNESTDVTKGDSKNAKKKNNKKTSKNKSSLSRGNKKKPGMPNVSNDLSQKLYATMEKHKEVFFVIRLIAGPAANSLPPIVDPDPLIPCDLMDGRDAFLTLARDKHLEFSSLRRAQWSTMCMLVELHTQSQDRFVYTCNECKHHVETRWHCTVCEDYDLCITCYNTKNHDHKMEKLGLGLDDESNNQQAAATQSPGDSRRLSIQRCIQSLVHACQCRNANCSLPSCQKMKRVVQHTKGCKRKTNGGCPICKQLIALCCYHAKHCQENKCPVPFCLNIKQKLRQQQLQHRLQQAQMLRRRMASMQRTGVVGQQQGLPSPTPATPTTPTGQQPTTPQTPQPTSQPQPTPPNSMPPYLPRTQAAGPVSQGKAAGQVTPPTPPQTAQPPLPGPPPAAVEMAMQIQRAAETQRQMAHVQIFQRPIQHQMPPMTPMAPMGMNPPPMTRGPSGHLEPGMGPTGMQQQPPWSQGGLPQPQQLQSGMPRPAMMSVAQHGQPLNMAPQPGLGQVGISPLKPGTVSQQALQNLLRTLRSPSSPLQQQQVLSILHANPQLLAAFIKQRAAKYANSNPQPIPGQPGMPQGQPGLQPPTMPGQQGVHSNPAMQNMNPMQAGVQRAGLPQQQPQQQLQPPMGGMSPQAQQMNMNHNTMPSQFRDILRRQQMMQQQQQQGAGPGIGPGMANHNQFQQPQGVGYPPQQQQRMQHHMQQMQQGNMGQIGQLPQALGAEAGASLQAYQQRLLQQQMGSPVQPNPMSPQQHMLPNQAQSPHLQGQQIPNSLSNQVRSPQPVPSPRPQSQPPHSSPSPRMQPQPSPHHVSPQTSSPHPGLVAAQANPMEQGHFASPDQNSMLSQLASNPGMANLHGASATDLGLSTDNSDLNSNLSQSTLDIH

[2] = molecular target: T2, CREB-binding protein/Histone acetyltransferase p300 (Homo sapiens, UniProt Q09472+Q92793); details: 22Rv1, dose 0.3-3 mM
T2 sequence (Q09472 whole entry, looked up): as the sequence (Q09472 whole entry, the tested form may be a part) above
T2 sequence (Q92793 whole entry, looked up): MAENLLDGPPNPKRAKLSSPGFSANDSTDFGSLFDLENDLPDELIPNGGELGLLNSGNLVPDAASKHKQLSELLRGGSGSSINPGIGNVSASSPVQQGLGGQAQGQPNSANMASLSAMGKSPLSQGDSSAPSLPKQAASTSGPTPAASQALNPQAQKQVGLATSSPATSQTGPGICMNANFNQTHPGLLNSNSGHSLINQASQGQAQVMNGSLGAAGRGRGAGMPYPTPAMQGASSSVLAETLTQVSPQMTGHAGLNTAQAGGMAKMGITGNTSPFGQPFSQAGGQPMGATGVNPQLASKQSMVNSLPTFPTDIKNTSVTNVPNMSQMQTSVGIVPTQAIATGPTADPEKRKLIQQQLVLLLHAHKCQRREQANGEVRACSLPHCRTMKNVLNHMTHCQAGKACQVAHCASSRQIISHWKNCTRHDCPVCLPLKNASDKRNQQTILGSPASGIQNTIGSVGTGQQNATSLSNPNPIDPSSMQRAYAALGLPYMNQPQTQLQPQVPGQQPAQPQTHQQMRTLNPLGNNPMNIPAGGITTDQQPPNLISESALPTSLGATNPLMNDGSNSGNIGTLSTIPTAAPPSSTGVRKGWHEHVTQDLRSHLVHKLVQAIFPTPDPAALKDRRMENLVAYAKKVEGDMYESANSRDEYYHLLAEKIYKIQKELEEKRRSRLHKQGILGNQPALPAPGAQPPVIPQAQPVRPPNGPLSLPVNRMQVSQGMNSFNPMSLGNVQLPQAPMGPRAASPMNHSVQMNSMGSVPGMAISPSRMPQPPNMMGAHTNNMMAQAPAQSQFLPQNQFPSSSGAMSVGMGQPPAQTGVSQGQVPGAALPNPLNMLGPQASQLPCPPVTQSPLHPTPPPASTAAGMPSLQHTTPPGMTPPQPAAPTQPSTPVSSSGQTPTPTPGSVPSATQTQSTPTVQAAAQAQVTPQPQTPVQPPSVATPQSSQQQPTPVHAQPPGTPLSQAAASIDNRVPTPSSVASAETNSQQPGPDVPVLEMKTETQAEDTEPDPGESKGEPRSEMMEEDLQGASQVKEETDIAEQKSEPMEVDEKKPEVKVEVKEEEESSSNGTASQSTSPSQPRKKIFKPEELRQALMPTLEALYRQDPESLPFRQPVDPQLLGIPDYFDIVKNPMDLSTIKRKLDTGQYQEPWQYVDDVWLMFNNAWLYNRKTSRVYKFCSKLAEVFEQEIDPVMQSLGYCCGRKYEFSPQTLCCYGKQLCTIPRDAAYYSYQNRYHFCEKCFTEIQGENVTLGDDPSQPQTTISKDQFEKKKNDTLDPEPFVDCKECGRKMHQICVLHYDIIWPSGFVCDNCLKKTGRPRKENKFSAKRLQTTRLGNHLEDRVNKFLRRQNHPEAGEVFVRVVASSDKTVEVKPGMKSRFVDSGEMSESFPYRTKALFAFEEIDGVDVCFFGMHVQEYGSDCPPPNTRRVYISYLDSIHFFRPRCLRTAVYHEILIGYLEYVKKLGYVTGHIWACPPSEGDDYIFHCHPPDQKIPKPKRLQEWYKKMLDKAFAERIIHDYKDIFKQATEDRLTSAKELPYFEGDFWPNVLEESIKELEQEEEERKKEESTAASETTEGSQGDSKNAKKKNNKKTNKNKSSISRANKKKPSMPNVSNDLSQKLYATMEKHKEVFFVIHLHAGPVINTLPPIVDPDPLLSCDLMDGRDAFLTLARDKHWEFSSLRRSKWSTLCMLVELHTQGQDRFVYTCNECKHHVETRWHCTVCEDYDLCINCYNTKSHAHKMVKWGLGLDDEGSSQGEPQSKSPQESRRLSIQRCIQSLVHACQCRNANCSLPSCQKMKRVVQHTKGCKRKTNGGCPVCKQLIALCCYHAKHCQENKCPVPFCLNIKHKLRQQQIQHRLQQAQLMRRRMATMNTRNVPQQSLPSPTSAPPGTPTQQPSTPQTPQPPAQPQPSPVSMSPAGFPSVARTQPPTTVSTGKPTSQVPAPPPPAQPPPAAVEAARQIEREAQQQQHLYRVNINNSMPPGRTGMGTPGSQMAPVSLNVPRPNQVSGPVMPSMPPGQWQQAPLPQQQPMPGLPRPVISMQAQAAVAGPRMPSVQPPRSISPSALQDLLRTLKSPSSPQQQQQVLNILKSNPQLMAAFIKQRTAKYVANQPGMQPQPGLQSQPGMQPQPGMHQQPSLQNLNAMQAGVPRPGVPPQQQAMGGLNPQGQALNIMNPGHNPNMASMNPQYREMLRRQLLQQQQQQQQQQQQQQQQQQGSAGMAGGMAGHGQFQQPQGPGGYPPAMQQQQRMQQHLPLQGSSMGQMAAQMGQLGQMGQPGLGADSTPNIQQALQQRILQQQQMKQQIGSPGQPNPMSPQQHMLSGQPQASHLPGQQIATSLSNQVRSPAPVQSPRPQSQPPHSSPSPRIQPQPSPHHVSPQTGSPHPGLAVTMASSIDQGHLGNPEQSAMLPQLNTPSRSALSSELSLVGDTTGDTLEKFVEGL

[3] = molecular target: T2, CREB-binding protein/Histone acetyltransferase p300; test: Inhibition of p300/CBP in human 22Rv1 cells assessed as reduction in H3K18Ac level incubated for 1 hr by Hoechst 33342 staining based high content microscopy analysis; format: cell-based
Method in brief: (§1)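 Cells received an 8-point half-log dilution series from 10 µM. They were then fixed in 10% formaldehyde (10 min, RT), permeabilised with 0.1% Triton X-100 and blocked with 1% BSA for 1 h. Primary antibodies were applied overnight at 4 °C, followed by Alexa488 anti-rabbit, Alexa555 anti-mouse and Hoechst 33342 for 1 h. Fifteen fields per well were imaged and average mean intensity taken. EC50 came from a sigmoidal fit.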

[4] = molecular target: T2, CREB-binding protein/Histone acetyltransferase p300; test: Inhibition of p300/CBP in human 22Rv1 cells assessed as reduction in H3K9Ac level incubated for 3 hrs by Hoechst 33342 staining based high content microscopy analysis; format: cell-based; method in brief: as §1
[5] = molecular target: Ca2+ channel (L, dihydropyridine site) (Homo sapiens, UniProt O60840+Q01668+Q13698+Q13936); test: Inhibition of Ca2+ channel (L, dihydropyridine site) (unknown origin) at 10 uM by radioligand binding assay relative to control; format: protein assay
[6] = molecular target: MAO-A (Homo sapiens, UniProt P21397); test: Inhibition of MAO-A (unknown origin) at 10 uM by radioligand binding assay relative to control
[7] = molecular target: T2, CREB-binding protein/Histone acetyltransferase p300; test: Inhibition of p300/CBP in human 22Rv1 cells assessed as reduction in H3K18Ac level incubated for 24 hrs by Hoechst 33342 staining based high content microscopy analysis; format: cell-based; method in brief: as §1
[8] = molecular target: T1, Histone acetyltransferase p300; test: (§2) Inhibition of N-terminal 6His-Flag tagged p300-BHC domain (1036 to 1822 residues) (unknown origin) expressed in Sf9 cells using the Bac-to-Bac baculovirus system under EDTA-free condition using biotinylated synthetic Histone-H4 peptide incubated for 30 mins followed by substrate addition and measured after 1hr by TR-FRET assay
Method in brief: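 TR-FRET acetylation of biotinylated histone H4 peptide. Buffer: 100 mM HEPES pH 7.9, 100 mM KCl, 40 µg/mL BSA, 1 mM DTT, 0.01% Triton X-100. The EDTA-free run used protein purified without EDTA and buffer without EDTA. Enzyme at 0.6 nM was preincubated 30 min with compound (3-fold series, 50 µM to 0.00075 µM). Substrates were 2 µM peptide and 0.5 µM acetyl-CoA, 1 h at room temperature. Read by Eu-anti-acetyl-H4 / ULight-streptavidin; IC50 from sigmoidal fit.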

[9] = molecular target: T2, CREB-binding protein/Histone acetyltransferase p300; test: Inhibition of p300/CBP in human 22Rv1 cells assessed as reduction in H3K18Ac level incubated for 3 hrs by Hoechst 33342 staining based high content microscopy analysis; format: cell-based; method in brief: as §1
[10] = molecular target: T2, CREB-binding protein/Histone acetyltransferase p300; test: Inhibition of p300/CBP in human 22Rv1 cells assessed as reduction in H3K9Ac level incubated for 24 hrs by Hoechst 33342 staining based high content microscopy analysis; format: cell-based; method in brief: as §1
[11] = molecular target: T1, Histone acetyltransferase p300; test: Binding affinity to recombinant human p300 HAT domain expressed in Escherichia coli BL21-CodonPlus(DE3)-RIL cells assessed as dissociation constant using CMLVELHTQSQDRF as substrate by surface plasmon resonance analysis
[12] = molecular target: T2, CREB-binding protein/Histone acetyltransferase p300; test: Inhibition of p300/CBP in human 22Rv1 cells assessed as reduction in H3K9Ac level incubated for 1 hr by Hoechst 33342 staining based high content microscopy analysis; format: cell-based; method in brief: as §1
[13] = molecular target: CREB-binding protein (Homo sapiens, UniProt Q92793); test: as §2, with “CBP-BHC” for “p300-BHC”, “(1072” for “(1036”, “1859” for “1822”
Sequence of CREB-binding protein (Q92793 whole entry): as the sequence (Q92793 whole entry, looked up) above

[14] = molecular target: T2, CREB-binding protein/Histone acetyltransferase p300; test: Inhibition of p300/CBP in human PC-3 cells assessed as reduction in H3K27Ac level incubated for 3 hrs by Hoechst 33342 staining based high content microscopy analysis; format: cell-based
Method in brief: (§3)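 PC-3 cells were plated overnight on collagen I-coated plates. They were treated with an 8-point half-log series from 10 µM, then fixed in 10% formaldehyde, permeabilized in 0.1% Triton X-100 and blocked in 1% BSA. Mean intensity was imaged over 15 fields per well; EC50 from sigmoidal fit.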

[15] = molecular target: T2, CREB-binding protein/Histone acetyltransferase p300; test: Inhibition of p300/CBP in human PC-3 cells assessed as reduction in H3K18Ac level incubated for 3 hrs by Hoechst 33342 staining based high content microscopy analysis; format: cell-based
[16] = molecular target: MAO-B (Homo sapiens, UniProt P27338); test: Inhibition of human recombinant MAO-B at 10 uM by radioligand binding assay relative to control
[17] = molecular target: T2, CREB-binding protein/Histone acetyltransferase p300; test: Inhibition of p300/CBP in human 22Rv1 cells assessed as reduction in H3K27Ac level incubated for 24 hrs by Hoechst 33342 staining based high content microscopy analysis; format: cell-based; method in brief: as §1
[18] = molecular target: T2, CREB-binding protein/Histone acetyltransferase p300; test: Inhibition of p300/CBP in human PC-3 cells assessed as reduction in H3K9Ac level incubated for 3 hrs by Hoechst 33342 staining based high content microscopy analysis; format: cell-based; method in brief: as §3

SMILES: CC(C1CC1)N(Cc1ccccc1)C(=O)CN1C(=O)NC(Cc2c[nH]c3ccccc23)C1=O (stereo not drawn)
IC50 [1]: 5.1 µM

IC50 [1]: 5 µM
SMILES: C=C(C)[C@H](CC=C(C)C)C[C@]12C[C@H](CC=C(C)C)C(C)(C)[C@](CC=C(C)C)(C(=O)C(C(=O)c3ccc(O)c(O)c3)=C1O)C2=O

IC50 [1]: 11.5 µM
SMILES: NS(=O)(=O)c1ccc(NC(=O)CN2C(=O)SC(=C3CCCCC3)C2=O)cc1

inhibition [2]: inactive
SMILES: CNC(=O)c1ccc(N2C(=S)N(c3ccc(C#N)c(C(F)(F)F)c3)C(=O)C2(C)C)cc1F

INH [3]: > 10 µM | INH [4]: > 10 µM | inhibition at 10 µM [5]: -3% | inhibition at 10 µM [6]: 7% | IC50 [1]: > 50 µM | INH [7]: > 10 µM | IC50 [8]: > 10 µM | INH [9]: > 10 µM | INH [10]: > 10 µM | Kd [11]: 20 µM | INH [12]: > 10 µM | IC50 [13]: 9.03 µM | EC50 [14]: > 10 µM | inhibition [14]: inactive | EC50 [15]: > 10 µM | inhibition at 10 µM [16]: 0% | INH [17]: > 10 µM | EC50 [18]: > 10 µM | inhibition [18]: inactive
SMILES: CNC(=O)Nc1ccc2c(c1)[C@@]1(CC2)OC(=O)N(CC(=O)N(Cc2ccc(F)cc2)[C@@H](C)C(F)(F)F)C1=O [A-486]
